Compound activity deposited in PubChem BioAssay by several laboratories.
Calb FLC – C. albicans growth inhibition with fluconazole, primary screen, CaCi-2 strain, Alamar Blue fluorescence; C. albicans CaCi-2 (fluconazole-resistant clinical isolate) + fluconazole, 48 h; growth inhibition, % (concentration not given with the values); 0.57% of 300,000 active;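 active = growth inhibition above about 58% in most replicates, limit read from the data, passing the limit was not always enough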;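 also: all wells also contain fluconazole at 8 µg/ml as a sub-toxic cotreatment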
PolyA inhibitor – polyadenylation inhibitors in yeast reporter cells, primary screen, luminescence, S. cerevisiae. 0.02% of 300,000 active. activity score, % at 12 µM. AID 1875, 2009. S. cerevisiae SKY197-pL101 polyadenylation reporter, beta-gal luminescence; efflux-impaired pdr1/pdr3 knockout yeast; score 100 = 6 SD above DMSO;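 active = lowest replicate activity score at least 50, where 100 means six control SD above control mean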;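 also: yeast exposed to compound for 9 h at 30 °C; higher score means more reporter readthrough which indicates perturbed polyadenylation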
NALP1 yeast inh – NALP1 inflammasome inhibitors in reconstituted yeast, colorimetric, S. cerevisiae, triplicate retest; 0.61% of 280,000 active; AID 2071, 2009; inhibition, % at 10 µM; S. cerevisiae NALP1/ASC/caspase-1 growth, X-gal OD620, 72 h; in the data active = inhibition mostly above about 24%, no sharp cut-off; inactive = mostly below about 32%
Lmaj promast – Leishmania major promastigote growth inhibition, primary screen | Leishmania major promastigotes, resazurin fluorescence viability | inhibition, % at 10 µM | 9% of 200,000 active | AID 1063, 2008; in the data active = inhibition above about 50%;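 also: promastigotes grown with compound for 44 hours at 28 °C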
T cruzi inh – inhibitors of intracellular T. cruzi growth, primary screen, luminescence, NIH3T3 host cells; T. cruzi beta-gal in NIH3T3, 90 h; inhibition, % (concentration not given with the values); 1.4% of 300,000 active; AID 1885, 2009;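 active = mean inhibition across valid replicates above about 55%, limit read from the data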;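 also: signal also drops with host cell toxicity which is not excluded here; higher percent means less beta-gal luminescence so fewer parasites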
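Incubation – ≥90 h infection period, 3 h prior cell attachment · System – NIH/3T3 fibroblasts plus reporter T. cruzi · Doses – compound pinned at 50 nL/well, DMSO · Read-out basis – percent inhibition of parasite-derived β-gal signal · Signal – luminescent β-galactosidase signal after 60 min lysis · Also added – 5000 T. cruzi trypomastigotes/well · Medium – Low-serum DMEM with 2% FBS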
NALP3 yeast inh – NALP3 inflammasome inhibitors in reconstituted yeast, primary screen, luminescence, uHTS; Yeast reconstituted NLRP3/ASC/caspase-1, beta-gal luminescence, 24 h; 0.39% of 330,000 active; inhibition, % at 10 µM;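 active = inhibition of 50% or more; inactive = inhibition below 50%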
Large screens that a line does not name were inactive. The entries come from a sample that favours hits as a whole.

Cc1ccc(S(=O)(=O)N(C(=O)c2ccncc2)c2ccc(OC(=O)c3ccncc3)cc2)c(C)c1	Lmaj promast 75.7
CC(Oc1ccc(Cl)cc1)C(=O)NCCCn1ccnc1 (configuration not stated)	none
CCOc1ccc(NCC(=O)c2ccc(C)cc2)cc1	T cruzi inh 56.7
C=CCc1cc(Cl)ccc1OCCNCCN1CCOCC1	Lmaj promast 95, T cruzi inh 73
O=C(N[C@@H](Cc1ccccc1)C(=O)NC1CCCCC1)c1ccco1	none
COC(=O)C1=CN(Cc2ccc(OC)c(OC)c2)C=C(C(=O)OC)C1c1cccc(F)c1	T cruzi inh 63 (no result: Lmaj promast)
COC(=O)c1cc(S(=O)(=O)n2nc(C)c(Br)c2C)c(Cl)cc1Cl	Lmaj promast 89
COc1ccccc1NS(=O)(=O)c1ccc(/C=C/C(=O)O)cc1	none
CCOC(=O)c1oc2ccc(S(=O)(=O)n3nc(-c4cc(OC)c(OC)c(OC)c4)cc3N)cc2c1C	Lmaj promast 64.1
CC(=O)Nc1ccc(CN2CCCC(C(=O)c3cccc(C(F)(F)F)c3)C2)cc1 (configuration not stated)	none
Cc1ccc(S(=O)(=O)N2CCCCC2C(=O)NCc2ccco2)cc1 (configuration not stated)	none
Cc1ccccc1C(=O)NCCN1CCOCC1	none
CCC(=O)N1c2ccc(S(=O)(=O)CCC(=O)N3CCn4c3nc3ccccc34)cc2CC1C (configuration not stated)	Calb FLC 81, Lmaj promast 79
COc1ccc(C(=O)Nc2ccc(N3CCCCCC3)cc2)cc1S(=O)(=O)N1CCOCC1	none (no result: Calb FLC, PolyA inhibitor, NALP1 yeast inh, Lmaj promast, T cruzi inh)
COc1ccccc1NC(=O)N(Cc1ccccc1)C1=NCC(C)S1 (configuration not stated)	none
COc1ccc(N2C(=O)C(F)(F)C2c2ccc(C)cc2)cc1OC (configuration not stated)	none
COc1ccccc1CN(C(=O)CCl)C(C(=O)NC1CCCCC1)c1ccncc1 (configuration not stated)	Lmaj promast 61 (no result: Calb FLC, PolyA inhibitor, T cruzi inh, NALP3 yeast inh)
Cc1cc(C)c(S(=O)(=O)c2c(C)cccc2C)c(Cl)n1	Lmaj promast 100
CCOC(=O)C1(CCOc2ccccc2)CCN(Cc2cccc(F)c2)CC1	none (no result: Lmaj promast)
S=C(Nc1ccc(Nc2ccccc2)cc1)NC1CCCCCC1	T cruzi inh 54.8
Cc1ccc(NC(=O)CN2C(=O)CC(C)S(=O)(=O)c3ccccc32)cc1 (configuration not stated)	none (no result: Lmaj promast)
CC1CCc2sc(C(=O)N3CCC(C(N)=O)CC3)cc2C1 (configuration not stated)	none (no result: Calb FLC, PolyA inhibitor, NALP1 yeast inh, Lmaj promast, T cruzi inh)
CCOCCCNCc1ccc(OC)cc1	none
C/C(CCC1CC(C)OC1=O)=N/Nc1nc(-c2ccccc2)cs1 (configuration not stated)	Lmaj promast 76
Cc1cccc(NC(=S)N(C)Cc2cn(C)c3ccccc23)c1	Lmaj promast 69.3
Cc1ccc(C(=O)CN2/C(=C(\O)c3ccccc3)C(=O)c3ccccc3S2(=O)=O)c(C)c1	Lmaj promast 82
COc1cccc(OC)c1C(=O)Oc1ccc2c(c1)O/C(=C\c1ccncc1)C2=O	Lmaj promast 93.8
Cc1cc(NC(=O)C(C)Oc2ccc(Cl)cc2Cl)n(-c2ccccc2)n1 (configuration not stated)	none
CC1CC(N(C(=O)C2CC2)c2ccccc2)c2ccccc2N1C(=O)C1CC1 (configuration not stated)	none
O=C(CSc1nnc(-c2ccc(O)cc2)n1Cc1ccco1)c1ccccc1	Lmaj promast 54
Cc1[nH]cnc1CSCc1ccc(Cl)cc1	none
CCCC[N+](CC#Cc1ccccc1)(CCCC)CCCS(=O)(=O)[O-]	none
CN(C)c1ccc(/C=C(\C#N)C(=O)OCC(=O)N(C)C2CCS(=O)(=O)C2)cc1 (configuration not stated)	none (no result: Calb FLC, PolyA inhibitor, NALP1 yeast inh, Lmaj promast, T cruzi inh)
Cc1cc(Nc2ccc(Cl)cc2)n2nnnc2n1	none
CC(C)(C)c1ccc(NC(=S)NCCc2ccccn2)cc1	none (no result: Lmaj promast)
O=C(NCCNC1CCN(Cc2ccccc2)CC1)c1cccs1	Lmaj promast 88
COc1cc(/C=N/Nc2nc(C)cc(C)n2)ccc1OC(=O)c1ccco1	Lmaj promast 51
O=c1c2ccccc2nc(SCc2nc(-c3ccccc3)no2)n1-c1ccc(F)cc1	Lmaj promast 87.2 (no result: Calb FLC, PolyA inhibitor, T cruzi inh)
O=C(Nc1cc(Oc2ccc(Cl)cc2)cc([N+](=O)[O-])c1)c1ccco1	Lmaj promast 64
O=C(Cc1cn(Cc2cccc(Cl)c2)c2ccccc12)N1CCCCCC1	Lmaj promast 99, T cruzi inh 59
Cc1noc(C)c1C(=O)OCC(=O)Nc1ccccc1SCC#N	none (no result: Calb FLC, PolyA inhibitor, NALP1 yeast inh, Lmaj promast, T cruzi inh)
CC(C)N1CC=C2C(C#N)=C(N)C(C#N)(C#N)C(c3ccccc3)C2C1 (configuration not stated)	none (no result: NALP3 yeast inh)
O=C(CN1C(=O)/C(=C\c2cccc(Br)c2)Oc2ccccc21)NCC1CCCO1 (configuration not stated)	none (no result: Lmaj promast)
Cc1[nH]c2ccccc2c1C(=O)CN1C(=O)NC2(CC(C)CC(C)(C)C2)C1=O (configuration not stated)	Lmaj promast 90
CC(=O)c1ccc(NC(=O)C(C)OC(=O)c2ccc(Br)o2)cc1 (configuration not stated)	none (no result: Calb FLC, PolyA inhibitor, NALP1 yeast inh, Lmaj promast, T cruzi inh)
CCOCCCNc1nc(=S)[nH]c2cc(OC)c(OC)cc12	Lmaj promast 66.9
CC(=O)n1c2ccccc2c2nc3ccccc3nc21	NALP1 yeast inh 30 (no result: Lmaj promast)
CSc1nc(N)nc(N(C)C)n1	none (no result: Lmaj promast)
CCCC12CN3CCN(CC(C3)/C1=N\NC(=O)c1ccccc1Cl)C2	none
Cc1ccc(NC(=O)NC2CCCCCCC2)cc1	none (no result: PolyA inhibitor, Lmaj promast, T cruzi inh)
CSc1nc2ccc(S(=O)(=O)N3CCOCC3)cc2s1	none
Cc1ccc(NC(=S)N(CCCN2CCCC2)Cc2cccn2Cc2ccc(Cl)cc2)cc1Cl	Lmaj promast 100.2
Clc1ccc(CSC2=NCCCN2)cc1Cl	Lmaj promast 91
O=c1cc(-c2cccc([N+](=O)[O-])c2)[nH][nH]1	Lmaj promast 58
CS(=O)(=O)N(CC(=O)Nc1ccc(CC#N)cc1)c1ccc(C23CC4CC(CC(C4)C2)C3)cc1	T cruzi inh 70 (no result: NALP1 yeast inh)
O=C(NCc1nc2ccccc2[nH]1)C1=C[C@@H](c2ccc(Br)cc2)C[C@@H](OCc2ccc(CO)cc2)O1	Lmaj promast 78
O=C(c1ccccc1)c1coc2c1C(=O)c1ccccc1C2=O	none
CC1CCCN(C(=O)C2CCN(S(=O)(=O)c3cccc4nonc34)CC2)C1 (configuration not stated)	none (no result: Lmaj promast)
